Assay results reported in ChEMBL document CHEMBL3739336, “Identification of dual PPARα/γ agonists and their effects on lipid metabolism” (Bioorg Med Chem, 2015).
Calls of active or inactive are those of the source. The rule behind the calls is not given here.

Assays:
[1] = biological target: T1, Peroxisome proliferator-activated receptor alpha (Homo sapiens) (UniProt Q07869); assay: Agonist activity at PPARalpha in human HuH7 cells assessed as increase of fatty acid oxidation by measuring CO2 production using […] at 20 uM after 18 hrs by scintillation counting; assay type: cell-based; details: Huh-7
T1 sequence (whole entry): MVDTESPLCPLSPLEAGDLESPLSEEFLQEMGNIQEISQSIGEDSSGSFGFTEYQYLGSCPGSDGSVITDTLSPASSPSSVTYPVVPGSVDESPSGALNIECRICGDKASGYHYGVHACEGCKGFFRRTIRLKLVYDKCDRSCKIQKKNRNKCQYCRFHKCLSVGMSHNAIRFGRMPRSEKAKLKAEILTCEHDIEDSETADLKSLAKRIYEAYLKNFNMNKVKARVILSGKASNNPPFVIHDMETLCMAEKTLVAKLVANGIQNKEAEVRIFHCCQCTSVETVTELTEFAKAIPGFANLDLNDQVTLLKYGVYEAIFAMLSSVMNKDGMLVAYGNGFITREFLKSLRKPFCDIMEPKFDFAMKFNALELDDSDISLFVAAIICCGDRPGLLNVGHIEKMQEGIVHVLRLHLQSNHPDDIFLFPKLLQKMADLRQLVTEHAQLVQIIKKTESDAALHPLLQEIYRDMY

in vitro = details: human, HEK293 cells
[2] = biological target: Peroxisome proliferator-activated receptor (Homo sapiens) (UniProt P37231+Q07869+Q03181); assay: Agonist activity at PPAR in human THP1 cells assessed as induction of ABCG1 expression at 20 uM after 24 hrs by Western blot analysis relative to control; assay type: cell-based; details: THP-1
Peroxisome proliferator-activated receptor (Homo sapiens), sequence (P37231 whole entry, looked up, one chain of several): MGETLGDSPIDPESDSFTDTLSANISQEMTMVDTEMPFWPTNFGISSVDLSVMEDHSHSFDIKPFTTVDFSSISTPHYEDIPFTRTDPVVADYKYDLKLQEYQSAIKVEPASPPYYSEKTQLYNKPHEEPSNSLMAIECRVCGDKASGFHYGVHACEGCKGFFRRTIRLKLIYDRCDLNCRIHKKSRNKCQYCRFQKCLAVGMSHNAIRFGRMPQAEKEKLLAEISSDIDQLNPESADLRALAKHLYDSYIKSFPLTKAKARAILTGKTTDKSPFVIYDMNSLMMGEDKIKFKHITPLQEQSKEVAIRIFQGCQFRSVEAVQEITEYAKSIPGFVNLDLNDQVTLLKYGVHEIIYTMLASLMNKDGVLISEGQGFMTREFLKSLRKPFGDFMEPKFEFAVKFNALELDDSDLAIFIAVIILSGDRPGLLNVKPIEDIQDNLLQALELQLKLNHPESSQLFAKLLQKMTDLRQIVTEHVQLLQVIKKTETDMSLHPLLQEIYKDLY
Peroxisome proliferator-activated receptor (Homo sapiens), sequence (Q03181 whole entry, looked up, one chain of several): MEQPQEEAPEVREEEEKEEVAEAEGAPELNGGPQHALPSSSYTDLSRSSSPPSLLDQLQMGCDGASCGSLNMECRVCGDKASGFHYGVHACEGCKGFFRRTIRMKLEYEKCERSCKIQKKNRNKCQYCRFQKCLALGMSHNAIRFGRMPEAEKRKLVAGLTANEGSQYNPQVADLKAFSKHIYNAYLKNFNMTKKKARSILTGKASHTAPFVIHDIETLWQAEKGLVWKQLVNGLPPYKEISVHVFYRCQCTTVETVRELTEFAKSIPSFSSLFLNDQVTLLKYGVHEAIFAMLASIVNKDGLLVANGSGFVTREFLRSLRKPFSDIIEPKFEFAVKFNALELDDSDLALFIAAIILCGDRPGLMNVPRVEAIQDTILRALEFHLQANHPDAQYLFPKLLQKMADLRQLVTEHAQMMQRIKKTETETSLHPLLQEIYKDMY

[3] = biological target: T2, Peroxisome proliferator-activated receptor gamma (Mus musculus) (UniProt P37238); assay: Agonist activity at PPARgamma in mouse 3T3-L1 cells assessed as increase of triacylglycerol accumulation at 20 uM after 18 hrs by ORO staining; assay type: cell-based
T2 sequence (whole entry): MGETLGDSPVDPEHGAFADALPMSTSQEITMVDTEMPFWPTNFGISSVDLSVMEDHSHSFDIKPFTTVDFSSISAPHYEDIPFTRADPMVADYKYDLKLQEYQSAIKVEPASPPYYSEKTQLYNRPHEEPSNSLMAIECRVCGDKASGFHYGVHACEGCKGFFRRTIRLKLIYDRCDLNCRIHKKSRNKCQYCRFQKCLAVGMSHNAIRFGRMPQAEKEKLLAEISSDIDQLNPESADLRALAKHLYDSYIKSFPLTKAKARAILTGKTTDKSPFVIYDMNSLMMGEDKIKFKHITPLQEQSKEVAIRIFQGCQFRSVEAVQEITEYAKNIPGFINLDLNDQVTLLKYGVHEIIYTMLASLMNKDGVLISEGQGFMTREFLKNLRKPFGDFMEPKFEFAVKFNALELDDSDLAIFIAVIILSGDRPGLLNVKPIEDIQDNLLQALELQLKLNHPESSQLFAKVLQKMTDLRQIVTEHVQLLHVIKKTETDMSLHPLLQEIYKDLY
Summary of the method: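 Differentiated 3T3-L1 adipocytes on coverslips, treated for 18 h (overnight) with 20 μM or 25 μM. Cells fixed in 4% PFA, rinsed in 60% isopropanol, stained 10 min with Oil Red O (0.5% stock diluted 6/4 in water), then imaged by microscopy for neutral lipid.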

[4] = biological target: T1, Peroxisome proliferator-activated receptor alpha (Homo sapiens); assay: Agonist activity at PPARalpha in human HuH7 cells assessed as increase of CPT1alpha expression at 20 uM by Western blotting relative to control; assay type: cell-based; details: Huh-7
Summary of the method: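 HuH7 hepatoma cells (DMEM/F-12, 10% FCS) incubated overnight ± 20 μM. Whole-cell lysates run on 12% SDS-PAGE and immunoblotted for CPT1α with HRP secondary and ECL. Band intensity normalised to actin; mean ± SEM, n = 3.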

Cc1cccc(Nc2cc(Cl)nc(SCC(=O)O)n2)c1C [PIRINIXIC ACID]
Activity [1]: Active | inhibition at 100 µM (in vitro): < 5%

Cn1c(Cc2ccccc2)nn(CN2CCC(c3ccccc3)CC2)c1=S
fold change (FC) [2]: 3

CCN(CC)c1ccc(NC(=O)c2ccccc2OCC(=O)N2CCc3ccccc32)cc1
Activity [1]: Active | Activity [3]: 20% | fold change (FC) [2]: 3 | fold change (FC) [4]: > 2

COc1ccc2c(=O)c(-c3ccccc3)coc2c1C
Activity [2]: inactive

CN(CCOc1ccc(CC2SC(=O)NC2=O)cc1)c1ccccn1 (stereo not given) [ROSIGLITAZONE]
inhibition at 100 µM (in vitro): < 5%

CCOc1ccc2c(=O)c(-c3ccccc3)coc2c1C
Activity [2]: inactive
